Key:
SK-OV-3 [1] = test: Cytotoxicity against human SKOV3 cells in oxic condition after 4 hrs by sulforhodamine B assay; format: functional, cell-based; settings: SK-OV-3, 4 h
Summary of the method: (§1)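 Log-phase monolayers exposed to drug for 4 h under aerobic (20% O2) or anoxic (<20 ppm O2) conditions, then sulforhodamine B staining 5 days later. IC50 interpolated as concentration lowering cell density to 50% of same-plate controls. HCR = IC50(oxic)/IC50(hypoxic), mean of intraexperiment ratios. A549 P450R line is a stable transfectant with 9-fold higher cytochrome c reduction rate than parent.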

HT-29 [2] = test: Hypoxic cytotoxicity ratio, IC50 for human HT-29 cells in oxic condition to IC50 for human HT-29 cells in hypoxic condition; format: functional; summary of the method: as §1
SK-OV-3 [3] = test: Hypoxic cytotoxicity ratio, IC50 for human SKOV3 cells in oxic condition to IC50 for human SKOV3 cells in hypoxic condition; format: functional; summary of the method: as §1
HT-29 [4] = test: Cytotoxicity against human HT-29 cells in oxic condition after 4 hrs by sulforhodamine B assay; format: functional, cell-based; settings: HT-29, 4 h; summary of the method: as §1
HT-29 [5] = test: Cytotoxicity against human HT-29 cells in hypoxic condition after 4 hrs by sulforhodamine B assay; format: functional, cell-based; settings: HT-29, 4 h; summary of the method: as §1
SK-OV-3 [6] = test: Cytotoxicity against human SKOV3 cells in hypoxic condition after 4 hrs by sulforhodamine B assay; format: functional, cell-based; settings: SK-OV-3, 4 h; summary of the method: as §1

Row | Compound | IC50 (SK-OV-3 [1]) [nM] | Ratio IC50 (HT-29 [2]) | Ratio IC50 (SK-OV-3 [3]) | IC50 (HT-29 [4]) [nM] | IC50 (HT-29 [5]) [nM] | IC50 (SK-OV-3 [6]) [nM]
1 | CC(=O)c1ccc2c([N+](=O)[O-])cc3c(c2c1)C(CCl)CN3C(=O)c1cc2cc(OCCN(C)C)ccc2[nH]1 (configuration not stated) | 200 | 1.1 | 1.3 | 150 |  | 
2 | COc1cc2cc(C(=O)N3CC(CCl)c4c3cc(N)c3cc(C(N)=O)ccc43)[nH]c2c(OC)c1OC (configuration not stated) | 34000 | 2.3 | 1.2 | 59000 | 28 | 27
3 | CN(C)CCOc1ccc2[nH]c(C(=O)N3CC(CCl)c4c3cc([N+](=O)[O-])c3ccccc43)cc2c1 (configuration not stated) | 1400 |  |  | 470 | 0.48 | 0.87
4 | CN(C)CCOc1ccc2[nH]c(C(=O)N3CC(CCl)c4c3cc(N)c3ccccc43)cc2c1 (configuration not stated) | 6800 | 1.3 | 0.97 | 5000 | 3.5 | 6.6
5 | CN(C)CCOc1ccc2[nH]c(C(=O)N3CC(CCl)c4c3cc([N+](=O)[O-])c3c(S(N)(=O)=O)cccc43)cc2c1 (configuration not stated) | 3700 | 2.3 | 4.6 | 2700 | 1200 | 800
6 | COC(=O)c1ccc2c3c(cc(N)c2c1)N(C(=O)c1cc2cc(OCCN(C)C)ccc2[nH]1)CC3CCl (configuration not stated) | 7700 | 1.7 | 0.91 | 8600 | 5.7 | 8.3
7 | CN(C)CCOc1ccc2[nH]c(C(=O)N3CC(CCl)c4c3cc([N+](=O)[O-])c3ccc(S(C)(=O)=O)cc43)cc2c1 (configuration not stated) | 1900 | 1.2 | 2.7 | 980 |  | 
8 | CN(C)CCOc1ccc2[nH]c(C(=O)N3CC(CCl)c4c3cc(N)c3cc(S(C)(=O)=O)ccc43)cc2c1 (configuration not stated) | 14000 | 1.6 | 1.7 | 11000 | 7.3 | 8.2
9 | CC(=O)c1cccc2c3c(cc([N+](=O)[O-])c12)N(C(=O)c1cc2cc(OCCN(C)C)ccc2[nH]1)CC3CCl (configuration not stated) | 640 | 5.2 | 12 | 200 | 35 | 52
10 | COc1cc2cc(C(=O)N3CC(CCl)c4c3cc([N+](=O)[O-])c3ccc(S(C)(=O)=O)cc43)[nH]c2c(OC)c1OC (configuration not stated) | 11000 | 2.5 | 4.2 | 14000 | 7.2 | 3.9
11 | CN(C)CCOc1ccc2[nH]c(C(=O)N3CC(CCl)c4c3cc([N+](=O)[O-])c3ccc(C#N)cc43)cc2c1 (configuration not stated) | 1200 | 1.4 | 1.5 | 1400 | 1200 | 880
12 | CN(C)CCOc1ccc2[nH]c(C(=O)N3CC(CCl)c4c3cc([N+](=O)[O-])c3cc([N+](=O)[O-])ccc43)cc2c1 (configuration not stated) | 1100 | 9.6 | 9.3 | 890 | 0.093 | 0.12
13 | COc1cc2cc(C(=O)N3CC(CCl)c4c3cc([N+](=O)[O-])c3cc(C#N)ccc43)[nH]c2c(OC)c1OC (configuration not stated) | 6400 | 2.5 | 13 | 5300 | 2400 | 1000
14 | CN(C)CCOc1ccc2[nH]c(C(=O)N3CC(CCl)c4c3cc(N)c3cc(C#N)ccc43)cc2c1 (configuration not stated) | 13000 | 2 | 1.1 | 17000 | 8.6 | 12
15 | COc1cc2cc(C(=O)N3CC(CCl)c4c3cc([N+](=O)[O-])c3cccc([N+](=O)[O-])c43)[nH]c2c(OC)c1OC (configuration not stated) | 55000 | 1.2 | <1.1 | 34000 | 33000 | > 50000
16 | CN(C)CCOc1ccc2[nH]c(C(=O)N3CC(CCl)c4c3cc(N)c3cc(S(N)(=O)=O)ccc43)cc2c1 (configuration not stated) | 23000 | 1.8 | 1.4 | 35000 | 23 | 16
17 | COc1cc2cc(C(=O)N3CC(CCl)c4c3cc([N+](=O)[O-])c3c([N+](=O)[O-])cccc43)[nH]c2c(OC)c1OC (configuration not stated) | > 20000 |  |  | > 20000 | > 20 | > 20
18 | COc1cc2cc(C(=O)N3CC(CCl)c4c3cc(N)c3ccc(S(C)(=O)=O)cc43)[nH]c2c(OC)c1OC (configuration not stated) | 19000 | 1 | 1.4 | 25000 | 28 | 14
19 | CN(C)CCOc1ccc2[nH]c(C(=O)N3CC(CCl)c4c3cc([N+](=O)[O-])c3cc(C#N)ccc43)cc2c1 (configuration not stated) | 810 |  |  | 700 | 0.43 | 0.19

Row | Compound | IC50 (SK-OV-3 [1]) [nM] | Ratio IC50 (HT-29 [2]) | Ratio IC50 (SK-OV-3 [3]) | IC50 (HT-29 [4]) [nM] | IC50 (HT-29 [5]) [nM] | IC50 (SK-OV-3 [6]) [nM]
20 | COc1cc2cc(C(=O)N3CC(CCl)c4c3cc(N)c3cc(C#N)ccc43)[nH]c2c(OC)c1OC (configuration not stated) | 10000 | 1.9 | 1.3 | 15000 | 11 | 9
21 | COc1cc2cc(C(=O)N3CC(CCl)c4c3cc(N)c3cc(S(N)(=O)=O)ccc43)[nH]c2c(OC)c1OC (configuration not stated) | 41000 | 1.1 | 1.3 | 86000 | 91 | 33
22 | CN(C)CCOc1ccc2[nH]c(C(=O)N3CC(CCl)c4c3cc([N+](=O)[O-])c3ccc(C(N)=O)cc43)cc2c1 (configuration not stated) | 3400 | 22 | 34 | 2800 |  | 
23 | CN(C)CCOc1ccc2[nH]c(C(=O)N3CC(CCl)c4c3cc([N+](=O)[O-])c3c(C#N)cccc43)cc2c1 (configuration not stated) | 170 | 1.1 | 1.7 | 120 | 0.1 | 0.1
24 | COc1cc2cc(C(=O)N3CC(CCl)c4c3cc([N+](=O)[O-])c3cc(C(N)=O)ccc43)[nH]c2c(OC)c1OC (configuration not stated) | 5800 | 2.8 | 6.1 | 7900 | 3.6 | 1.6
25 | CN(C)CCOc1ccc2[nH]c(C(=O)N3CC(CCl)c4c3cc(N)c3cc(C(N)=O)ccc43)cc2c1 (configuration not stated) | 13000 | 1.4 | 1 | 61000 | 48 | 13
26 | CN(C)CCOc1ccc2[nH]c(C(=O)N3CC(CCl)c4c3cc([N+](=O)[O-])c3cccc([N+](=O)[O-])c43)cc2c1 (configuration not stated) | 1200 | 1.3 | 1.5 | 1400 |  | 
27 | COc1cc2cc(C(=O)N3CC(CCl)c4c3cc([N+](=O)[O-])c3cc(S(C)(=O)=O)ccc43)[nH]c2c(OC)c1OC (configuration not stated) | 17000 | 2 | 1.9 | 14000 | 7.2 | 9.3
28 | COC(=O)c1ccc2c3c(cc([N+](=O)[O-])c2c1)N(C(=O)c1cc2cc(OCCN(C)C)ccc2[nH]1)CC3CCl (configuration not stated) | 440 | 1.2 | 1.9 | 320 |  | 
29 | COc1cc2cc(C(=O)N3CC(CCl)c4c3cc(N)c3cc(S(C)(=O)=O)ccc43)[nH]c2c(OC)c1OC (configuration not stated) | 32000 | 0.86 | 1.2 | 32000 | 36 | 25
30 | COC(=O)c1ccc2c([N+](=O)[O-])cc3c(c2c1)C(CCl)CN3C(=O)c1cc2cc(OCCN(C)C)ccc2[nH]1 (configuration not stated) | 520 | 1.6 | 2.4 | 550 |  | 
31 | CN(C)CCOc1ccc2[nH]c(C(=O)N3CC(CCl)c4c3cc([N+](=O)[O-])c3ccc(S(N)(=O)=O)cc43)cc2c1 (configuration not stated) | 4900 | 26 | 21 | 9000 |  | 
32 | CN(C)CCOc1ccc2[nH]c(C(=O)N3CC(CCl)c4c3cc([N+](=O)[O-])c3cc(S(C)(=O)=O)ccc43)cc2c1 (configuration not stated) | 1300 | 4 | 11 | 970 | 0.27 | 0.12
33 | COc1cc2cc(C(=O)N3CC(CCl)c4c3cc([N+](=O)[O-])c3ccccc43)[nH]c2c(OC)c1OC (configuration not stated) | 4200 | 2.5 | 2.8 | 3400 | 1.6 | 1.7
34 | CN(C)CCOc1ccc2[nH]c(C(=O)N3CC(CCl)c4c3cc(N)c3ccc(S(C)(=O)=O)cc43)cc2c1 (configuration not stated) | 18000 | 1.9 | 1.5 | 29000 | 16 | 12
35 | CC(=O)c1ccc2c3c(cc(N)c2c1)N(C(=O)c1cc2cc(OCCN(C)C)ccc2[nH]1)CC3CCl (configuration not stated) | 11000 | 1.5 | 1.4 | 7600 | 5.6 | 8.2
36 | COc1cc2cc(C(=O)N3CC(CCl)c4c3cc([N+](=O)[O-])c3cc([N+](=O)[O-])ccc43)[nH]c2c(OC)c1OC (configuration not stated) | 16000 | 12 | 70 | 14000 | 1300 | 240
37 | CC(=O)c1ccc2c3c(cc([N+](=O)[O-])c2c1)N(C(=O)c1cc2cc(OCCN(C)C)ccc2[nH]1)CC3CCl (configuration not stated) | 640 | 1.5 | 4 | 170 |  | 
38 | CN(C)CCOc1ccc2[nH]c(C(=O)N3CC(CCl)c4c3cc([N+](=O)[O-])c3cc(C(N)=O)ccc43)cc2c1 (configuration not stated) | 3900 |  |  | 4100 |  | 

From ChEMBL document CHEMBL1156136, “Hypoxia-activated prodrugs: substituent effects on the properties of nitro seco-1,2,9,9a-tetrahydrocyclopropa[c]benz[e]indol-4-one (nitroCBI) prodrugs of DNA minor groove alkylating agents” (J Med Chem, 2009)
